# Shown are actives, neighbours in structure and some others; about 9.8% of the full set was active somewhere.
# PMI act hi M6P: human PMI activators, high substrate, primary screen, biochemical, fluorescence intensity, near-saturating mannose 6-phosphate. AID 1216, 2008. Mannose-6-phosphate isomerase (Homo sapiens), P34949. 0.34% of 190,000 active. activation factor at 20 µM. coupled PMI enzyme assay, resazurin fluorescence, 20 min; active compounds read high; 1 = untreated enzyme, 0 = substrate-free blank;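 active = activation factor of 2 or more at 20 µM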
# Target sequence (P34949 whole entry, looked up): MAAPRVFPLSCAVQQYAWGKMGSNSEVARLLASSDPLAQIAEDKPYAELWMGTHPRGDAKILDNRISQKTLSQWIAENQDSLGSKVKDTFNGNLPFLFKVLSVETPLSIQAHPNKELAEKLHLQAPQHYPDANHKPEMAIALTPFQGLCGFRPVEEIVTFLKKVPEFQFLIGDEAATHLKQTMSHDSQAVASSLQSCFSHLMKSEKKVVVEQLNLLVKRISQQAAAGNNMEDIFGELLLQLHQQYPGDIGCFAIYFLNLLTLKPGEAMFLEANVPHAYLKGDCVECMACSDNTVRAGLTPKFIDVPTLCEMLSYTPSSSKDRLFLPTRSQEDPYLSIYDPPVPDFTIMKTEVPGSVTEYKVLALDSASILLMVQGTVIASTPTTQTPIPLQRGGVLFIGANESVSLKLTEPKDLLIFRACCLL
#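 Material: human phosphomannose isomerase with PGI, G6PDH, diaphorase coupling enzymes; amount: PMI at 15 ng/mL final; also added: Mannose-6-phosphate 1.0 mM (near-saturating) plus 0.22 mM NADP+; incubation: enzyme reaction with compound 20 min at room temperature; signal: resorufin fluorescence (Ex 544/Em 590 nm) from resazurin via diaphorase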
# Calpain2 inh: inhibitors of pig calpain II, primary screen, biochemical, fluorogenic peptide substrate, 1536-well; 0.37% of 220,000 active; inhibition, % at 16 µM; purified calpain II, 30 min;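 active = inhibition above about 50%, limit read from the data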
# WT yeast gro inh: growth inhibition of WT strain, primary screen, mitochondrial fusion inhibitor project, WT and mutant strains, chemical genetic | mitochondrial fusion phenotypic screen | inhibition, % at 10 µM | 2.1% of 190,000 active | AID 1362, 2008; in the data active = inhibition above about 58%; tested in S. cerevisiae
# L major viab: Leishmania major promastigote growth inhibition, primary screen; 9% of 200,000 active; inhibition, % at 10 µM; AID 1063, 2008; Leishmania major promastigotes, resazurin fluorescence viability; in the data active = inhibition above about 50%;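 also: promastigotes grown with compound for 44 hours at 28 °C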
# PMI act: activators of human PMI, primary screen, biochemical, fluorescence intensity, near-Km mannose 6-phosphate; Mannose-6-phosphate isomerase (Homo sapiens), P34949; purified human PMI, coupled resazurin fluorescence, 20 min; active compounds read high; 1 = vehicle control, 0 substrate-free wells; activation factor at 20 µM; 0.005% of 190,000 active; AID 1214, 2008;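 active = activation factor of 2 or more at 20 µM, relative to plate controls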
# Rad51 HR inh: human RAD51 strand exchange inhibitors, primary screen, biochemical, fluorescence; 0.085% of 200,000 active; hRad51 DNA strand exchange, fluorescence dequenching; DNA repair protein RAD51 homolog 1 (Homo sapiens), Q06609; inhibition, % at 10 µM;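 active = inhibition above 40% at the single screening dose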;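 also: 0% = DMSO control wells and 100% = blanks with heterologous ssDNA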
#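 System: hRad51 filaments on single-stranded DNA; reagent: Fluorescein- and BHQ1-tagged 47-mer duplex; compound dosing: one concentration, 10 µM final; timing: filaments 15 min 37 °C, then compound 30 min; measured by: fluorescein emission 520 nm, excitation 485 nm; benchmarks: per-plate controls and blanks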
# Lmaj promast 1uM: Leishmania major promastigote growth inhibition, confirmation, 1 µM repeat of primary hits; shares compounds with L major viab; inhibition, % at 1 µM; L. major promastigote growth, resazurin fluorescence, 48 h; 13% of 1,100 active;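 active = inhibition above about 50% in both repeat tests, limit read from the data; inconclusive = one repeat under the set limit, the other over it; inactive = both repeats under the set limit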
# Starred values were filed as active, the others as inactive; i = inactive; ? = inconclusive; . = no result shown.
SMILES,PMI act hi M6P,Calpain2 inh,WT yeast gro inh,L major viab,PMI act,Rad51 HR inh,Lmaj promast 1uM
OC(c1ccccc1)(c1ccc(F)cc1)C(c1ccccc1)N1CCOCC1 (stereo not drawn),1,42,12,12,1,-4,.
CCOC(=O)N1CCN(c2c(F)cc3[nH]c(=S)[nH]c3c2Br)CC1,1.5,6,7,51*,1.1,-8,-14
CC1CCN(C(=O)CSc2ccc(-c3cccc([N+](=O)[O-])c3)nn2)CC1,1,5,-1,13,1,-2,.
CCC(C)Nc1nc2c(c(=O)n(C)c(=O)n2C)n1Cc1cccc(C)c1 (stereo not drawn),1,-4,-1,83*,1,0,-7
O=C(c1cccc(C(F)(F)F)c1)C1CCCN(Cc2cccn2-c2ncccn2)C1 (stereo not drawn),1,-5,14,28,1,-17,.
Fc1cccc(-c2nnn3c2nc(Cl)c2ccccc23)c1,1.1,-207,33,98*,1.1,-7,81*
COc1ccc(-c2nc(NC(=O)c3cc(C(C)(C)C)nn3C)sc2C)cc1,1.1,-28,-1,70*,1,-1,9
CC[n+]1c(C)sc2c(C)cc(C)cc21,0.3,-5,5,69*,0.3,-5,-11
CN(C)c1nc(/C=C(\C#N)C(N)=O)c(Cl)n1-c1ccc(F)cc1,0.9,-2,5,18,1.1,10,.
CS(=O)(=O)c1ccc(S(=O)CC(=O)OCc2ccccc2)c([N+](=O)[O-])c1 (stereo not drawn),0.7,-5,20,57*,1,-8,40
Cc1cc(-n2c(C)cc(C(=S)N3CCOCC3)c2C)ccc1Br,0.9,17,35,57*,0.8,-4,-9
N#C/C(=C\Nc1ccccc1SC(F)(F)F)c1nc(-c2ccc(Cl)cc2)cs1,1,24,3,-7,1,3,.
COCCCNCCCCOc1ccc(Br)cc1Cl,1.1,9,45,98*,0.9,.,76*
CCOC(=O)COc1cc([N+](=O)[O-])cc2cccnc12,.,-21,-8,-2,.,2,.
FC(F)(F)c1nnc(-c2ccccc2)nc1Sc1ccccc1,1.1,-11,21,52*,1.1,-1,39
CCOC(=O)N1CCC(N2CCCC(CO)(Cc3ccccc3C)C2)CC1 (stereo not drawn),0.9,-2,27,88*,0.9,-4,.
COc1cc2[nH]c3c(N4CCN(c5ccccn5)CC4)ncnc3c2cc1OC,0.9,i,7,100*,1,.,-29
Cc1sc2c(c1C)c(=O)nc1n2Cc2ccccc2-1,0.9,-346,-7,82*,0.8,.,1
CCc1nc2ccccc2n1Cc1ccccc1F,0.9,-6,-5,13,0.8,10,.
CCOC(=O)N1CCC(NC(=O)c2ccccc2C(=O)O)CC1,.,-8,.,.,.,-4,.
Cc1c(C(=O)O)oc2c1/C(=N\O)CCC2,1.1,-3,-20,54*,1.1,-1,-16
COc1ccc(NC2=Nc3cccc4cccc2c34)cc1,0.9,19,13,74*,0.8,.,27
Cc1c2ccccc2nc2c(F)c(NC(C)C)c(F)c(F)c12,0.8,-66,16,50*,1.3,.,10
CC(C)(C)SCCNC(=O)CSc1ccccc1,.,.,-2,-3,.,-8,.
COc1cc(-c2cc(C(=O)Nc3ccc(N4CCOCC4)cc3)c3ccccc3n2)cc(OC)c1OC,.,-7,.,.,.,13,.
SMILES,PMI act hi M6P,Calpain2 inh,WT yeast gro inh,L major viab,PMI act,Rad51 HR inh,Lmaj promast 1uM
O=C(NCc1ccncc1)C(=O)Nc1nc(C23CC4CC(CC(C4)C2)C3)cs1,0.9,-25,0,51*,0.8,-3,18
CCOC(=O)c1c(C)oc2ccc(O)c(CN3CCCCC3)c12,0.9,11,8,88*,0.9,4,-10
COC(=O)c1ccc(Oc2c(Cl)cccc2[N+](=O)[O-])cc1,0.9,13,3,45,0.8,.,.
C=CC[n+]1c(-c2ccc(OC)c(OC)c2)csc1NNC(=O)Nc1ccccc1,1,-11,2,100*,1,4,47
CCOc1ccc(S(=O)(=O)NN=C2CCN(C(C)=O)CC2)cc1,1.1,2,14,-5,1.5,.,.
O=C(Nc1ccccc1Cl)ON=C1c2ccccc2-c2ccccc21,1,5,6,9,0.9,3,.
O=C(c1cccs1)N1CCN(Cc2ccccc2)CC1,1.1,-4,-25,-9,1.2,9,.
COc1ccccc1NC(=O)Nc1nn(C)c2cccc(OC)c12,.,-1,.,.,.,-1,.
Oc1ccccc1-c1nc(N2CCCC2)c2ccccc2n1,1,-295,-2,0,0.9,-5,.
Cc1cc(C)c(COCc2cc(/C=N/O)c(C)cc2C)cc1/C=N/O,0.8,15,1,89*,0.8,4,-10
COc1ccccc1NC(=S)N(Cc1ccco1)Cc1cc2cccc(C)c2[nH]c1=O,1,15,1,100*,0.9,-2,18
COc1ccc(/C=C/c2cc[n+](C(=O)Cc3ccccc3)cc2)cc1,1,-8,5,100*,1.1,-2,98*
Cc1cc(O)c2/c(=N\N)c(-c3csc(C)n3)coc2c1,.,-2,.,.,.,-2,.
COc1ccc(Nc2nc(OC)nc(N3CCN(c4ccc(OC)cc4)CC3)n2)cc1,0.9,-4,6,-1,0.9,-9,.
COc1ccc(C)cc1NC(=O)CNc1ccccc1CN(C)C1CCCCC1,1,13,8,43,1.1,2,.
O=c1[nH]ncc(N/N=C\c2cccs2)c1Cl,1.1,0,-4,-4,1,27,.
Cc1noc(C)c1C(c1ccccc1)S(=O)(=O)c1ccccc1 (stereo not drawn),1,17,3,85*,1,11,-16
CCc1ccc2nc(SCC(=O)N3CCCCC3)c(C#N)cc2c1,.,9,-14,4,.,.,.

# Assay outcomes (PubChem)
